One may read the inhibition as the relative decrease from the control value, in per cent. High values mean a strong effect, low ones a weak effect.

One series deals with T1, CYP2B6 (Homo sapiens, UniProt P20813).
T1 sequence (P20813 whole entry): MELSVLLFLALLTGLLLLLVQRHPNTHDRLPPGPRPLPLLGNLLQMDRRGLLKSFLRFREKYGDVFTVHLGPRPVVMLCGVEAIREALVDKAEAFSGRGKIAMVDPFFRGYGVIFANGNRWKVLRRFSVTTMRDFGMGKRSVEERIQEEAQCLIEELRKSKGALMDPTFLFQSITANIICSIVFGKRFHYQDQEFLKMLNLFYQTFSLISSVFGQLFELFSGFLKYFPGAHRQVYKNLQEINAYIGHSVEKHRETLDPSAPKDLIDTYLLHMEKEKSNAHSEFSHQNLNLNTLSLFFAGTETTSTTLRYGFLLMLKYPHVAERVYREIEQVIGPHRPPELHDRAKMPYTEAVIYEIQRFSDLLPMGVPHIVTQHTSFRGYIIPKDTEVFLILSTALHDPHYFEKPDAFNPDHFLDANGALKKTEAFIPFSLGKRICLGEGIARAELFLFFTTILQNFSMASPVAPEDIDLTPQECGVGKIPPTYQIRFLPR
Put plainly: in vitro.

In series [1] the target is T2, CYP2C8 (Homo sapiens, UniProt P10632).
T2 sequence (P10632 whole entry): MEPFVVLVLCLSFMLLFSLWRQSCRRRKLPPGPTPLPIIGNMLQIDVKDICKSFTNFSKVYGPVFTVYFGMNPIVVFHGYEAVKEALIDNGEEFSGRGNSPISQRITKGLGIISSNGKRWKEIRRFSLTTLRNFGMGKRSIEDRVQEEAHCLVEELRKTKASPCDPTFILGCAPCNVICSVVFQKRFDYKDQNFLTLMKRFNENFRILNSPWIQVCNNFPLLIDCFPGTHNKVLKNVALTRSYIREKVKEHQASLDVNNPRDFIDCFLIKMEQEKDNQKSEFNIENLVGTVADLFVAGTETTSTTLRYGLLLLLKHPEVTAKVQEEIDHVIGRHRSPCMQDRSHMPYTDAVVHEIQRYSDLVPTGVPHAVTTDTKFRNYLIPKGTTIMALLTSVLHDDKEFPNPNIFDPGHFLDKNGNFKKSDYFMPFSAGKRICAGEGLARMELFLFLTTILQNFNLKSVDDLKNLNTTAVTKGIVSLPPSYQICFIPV
Put plainly: in vitro.

The target of another series is CYP2C9 (Homo sapiens, UniProt P11712). Put plainly: in vitro.
The target in the next series is CYP2D6 (Homo sapiens, UniProt P10635). Put plainly: in vitro.
Series [2] has as its target T3, CYP3A4 (Homo sapiens, UniProt P08684). The series can be described thus: Time dependent inhibition of CYP3A4 (unknown origin) at 10 uM by LC/MS system. In kind it is ADME. In short, it runs like this: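 CYP3A4: human liver microsomes at 0.5 mg/mL in preincubation, 0.1 M sodium phosphate, NADPH-generating system, 0 or 30 min. Ten-fold dilution into incubation with 2.5 μM midazolam (final), 10 min. Each value is relative to the matched control without inhibitor. % enzyme inactivation = 100 × [1 − %control(30 min)/%control(0 min)]; 10% threshold.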

For the next series, the target named is T4, CYP1A2 (Homo sapiens, UniProt P05177).
T4 sequence (P05177 whole entry): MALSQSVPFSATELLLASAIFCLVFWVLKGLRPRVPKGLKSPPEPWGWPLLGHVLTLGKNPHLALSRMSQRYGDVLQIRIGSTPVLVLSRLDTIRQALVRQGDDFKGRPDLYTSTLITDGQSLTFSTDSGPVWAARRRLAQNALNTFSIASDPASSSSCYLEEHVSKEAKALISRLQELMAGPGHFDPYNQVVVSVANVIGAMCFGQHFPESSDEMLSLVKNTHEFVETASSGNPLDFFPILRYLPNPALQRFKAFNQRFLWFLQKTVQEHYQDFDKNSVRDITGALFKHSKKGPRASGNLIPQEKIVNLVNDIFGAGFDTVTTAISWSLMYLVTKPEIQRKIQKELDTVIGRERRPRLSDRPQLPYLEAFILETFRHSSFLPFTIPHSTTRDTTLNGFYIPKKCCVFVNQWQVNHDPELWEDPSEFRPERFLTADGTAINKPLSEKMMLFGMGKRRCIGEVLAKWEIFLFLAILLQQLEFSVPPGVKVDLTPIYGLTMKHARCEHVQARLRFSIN
Put plainly: in vitro.

Series [3] concerns Liver microsome. The series can be described thus: Covalent binding in human liver microsomes measured per mg of protein using radiolabelled compound at 10 uM after 1 hr incubation by liquid scintillation counting. For orientation: Microsomes from liver hold many membrane-bound enzymes, among them those of drug oxidation.
In series [4] the test system is Liver microsome. Put plainly: Metabolic activation in human liver microsomes assessed as [3H]GSH adduct formation rate measured per mg of protein at 100 uM by [3H]GSH trapping assay.
The next series concerns the target CYP2C19 (Homo sapiens, UniProt P33261). The series can be described thus: in vitro.
For series [5], the system named is Liver microsome. Conditions: human, microsomes, 100 µM.
In series [6] the target is T3, CYP3A4. Put plainly: in vitro.
Series [7] in a line: Intrinsic clearance for reactive metabolites formation assessed as summation of [3H]GSH adduct formation rate-based reactive metabolites formation and cytochrome P450 (unknown origin) inactivation rate-based reactive metabolites formation. Particulars: human.
Series [8] in a line: Intrinsic clearance for reactive metabolites formation per mg of protein based on cytochrome P450 (unknown origin) inactivation rate by TDI assay. Particulars: human.
Series [9] deals with T2, CYP2C8. The series can be described thus: Time dependent inhibition of CYP2C8 (unknown origin) at 10 uM by LC/MS system. In kind it is ADME. In a few lines: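 CYP2C8 in human liver microsomes (1.0 mg/mL in preincubation), 0.1 M sodium phosphate, NADPH-generating system. Preincubation 0 or 30 min, then ten-fold dilution into incubation with 10 μM paclitaxel (final) for 10 min.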

Sequence of CYP2D6 (P10635 whole entry): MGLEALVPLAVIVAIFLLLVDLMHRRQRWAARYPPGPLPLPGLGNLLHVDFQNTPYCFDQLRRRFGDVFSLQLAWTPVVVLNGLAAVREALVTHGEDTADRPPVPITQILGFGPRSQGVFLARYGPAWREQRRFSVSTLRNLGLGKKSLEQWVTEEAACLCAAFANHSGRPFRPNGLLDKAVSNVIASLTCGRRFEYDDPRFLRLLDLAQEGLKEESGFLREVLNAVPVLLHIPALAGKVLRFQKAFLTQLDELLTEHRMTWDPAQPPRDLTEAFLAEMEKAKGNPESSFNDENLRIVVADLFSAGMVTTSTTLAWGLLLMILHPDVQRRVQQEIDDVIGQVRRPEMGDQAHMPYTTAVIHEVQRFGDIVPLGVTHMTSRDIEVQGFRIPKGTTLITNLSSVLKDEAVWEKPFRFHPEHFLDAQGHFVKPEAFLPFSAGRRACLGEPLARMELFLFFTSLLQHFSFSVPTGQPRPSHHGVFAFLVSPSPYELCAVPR
Sequence of CYP2C9 (P11712 whole entry): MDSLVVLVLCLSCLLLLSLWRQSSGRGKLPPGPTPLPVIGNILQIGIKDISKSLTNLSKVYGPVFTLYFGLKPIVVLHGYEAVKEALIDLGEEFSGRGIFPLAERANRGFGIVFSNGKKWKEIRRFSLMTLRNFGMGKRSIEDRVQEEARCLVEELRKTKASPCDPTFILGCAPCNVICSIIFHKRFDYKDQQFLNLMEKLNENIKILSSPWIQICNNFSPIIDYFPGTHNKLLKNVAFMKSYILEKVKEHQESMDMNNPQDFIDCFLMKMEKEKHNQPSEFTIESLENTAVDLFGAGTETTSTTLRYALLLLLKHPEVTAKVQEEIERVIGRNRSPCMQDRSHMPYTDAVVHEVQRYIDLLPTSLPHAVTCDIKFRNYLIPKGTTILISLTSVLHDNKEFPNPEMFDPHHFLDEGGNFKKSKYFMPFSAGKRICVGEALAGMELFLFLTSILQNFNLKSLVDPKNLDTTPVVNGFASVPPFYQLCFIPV
T3 sequence (P08684 whole entry): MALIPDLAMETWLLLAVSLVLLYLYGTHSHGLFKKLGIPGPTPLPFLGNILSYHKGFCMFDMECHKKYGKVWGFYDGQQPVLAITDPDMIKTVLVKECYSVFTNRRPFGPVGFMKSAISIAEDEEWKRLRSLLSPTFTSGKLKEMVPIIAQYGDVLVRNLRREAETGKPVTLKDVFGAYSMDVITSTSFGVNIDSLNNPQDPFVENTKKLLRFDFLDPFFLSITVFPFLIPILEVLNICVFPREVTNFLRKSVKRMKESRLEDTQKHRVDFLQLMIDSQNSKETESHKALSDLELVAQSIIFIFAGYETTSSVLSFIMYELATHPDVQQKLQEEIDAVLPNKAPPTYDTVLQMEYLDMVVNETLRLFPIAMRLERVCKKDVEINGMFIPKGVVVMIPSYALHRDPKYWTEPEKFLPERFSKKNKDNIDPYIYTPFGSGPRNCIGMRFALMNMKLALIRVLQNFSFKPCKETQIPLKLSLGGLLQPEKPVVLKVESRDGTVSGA
Sequence of CYP2C19 (P33261 whole entry): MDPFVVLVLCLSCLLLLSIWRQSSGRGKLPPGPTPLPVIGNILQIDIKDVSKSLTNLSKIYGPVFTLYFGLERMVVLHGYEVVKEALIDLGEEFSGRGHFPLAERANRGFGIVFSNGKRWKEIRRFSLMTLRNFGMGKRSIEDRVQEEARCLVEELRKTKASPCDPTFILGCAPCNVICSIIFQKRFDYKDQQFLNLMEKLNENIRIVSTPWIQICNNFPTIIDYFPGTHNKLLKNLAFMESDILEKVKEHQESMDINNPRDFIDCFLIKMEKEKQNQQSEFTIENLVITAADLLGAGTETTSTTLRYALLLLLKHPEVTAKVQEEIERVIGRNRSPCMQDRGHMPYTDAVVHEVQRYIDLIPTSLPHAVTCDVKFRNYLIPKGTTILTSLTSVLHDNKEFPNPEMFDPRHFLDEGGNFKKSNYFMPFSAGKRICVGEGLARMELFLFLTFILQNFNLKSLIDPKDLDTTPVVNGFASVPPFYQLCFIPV

As for `CC(=O)Nc1ccc(O)cc1` [ACETAMINOPHEN], the inhibition at 100 µM against CYP2B6, against CYP2C8 [1], on CYP2C9, on CYP2D6 and on CYP1A2 was under 10% in each case. Further, the inhibition at 10 µM against CYP3A4 [2] was under 10%.
As to `NC(=O)N1c2ccccc2C=Cc2ccccc21` [CARBAMAZEPINE], the PB in the series on Liver microsome [3] is reported as 3.3 pmol. Also, the inhibition at 100 µM against CYP2B6, against CYP2C8 [1], against CYP2C9, against CYP2C19 (microsomes), at CYP2D6 and at CYP1A2 was under 10% in each case. For the same molecule, in the series on Liver microsome [4], the Drug metabolism entry was “metabolite_not_detected”. The inhibition at 10 µM at CYP3A4 [2] is under 10%.
For the molecule `O=C(O)Cc1ccccc1Nc1c(Cl)cccc1Cl` [DICLOFENAC], the inhibition at 100 µM against CYP2B6, against CYP2C8 [1], on CYP2C9, against CYP3A4 [6], against CYP2C19 (microsomes) and against CYP2D6 was under 10% each time. Moreover, the inhibition at 100 µM against CYP1A2 was under 10%. The CLH in the series on Liver microsome [5] is 0.01 µL/min/mg. Further, the Drug metabolism in the series with Liver microsome [4] amounted to 1 pmol/min. In addition, the clearance in series [7] was 0.01 µL/min/mg.
In the series on Liver microsome [3], `CC[C@H]1OC(=O)[C@H](C)[C@@H](O[C@H]2C[C@@](C)(OC)[C@@H](O)[C@H](C)O2)[C@H](C)[C@@H](O[C@@H]2O[C@H](C)C[C@H](N(C)C)[C@H]2O)[C@](C)(O)C[C@@H](C)C(=O)[C@H](C)[C@@H](O)[C@]1(C)O` [ERYTHROMYCIN] registered a PB of 57.1 pmol. In addition, the inhibition at 100 µM against CYP2B6 was under 10%; on CYP2C8 [1], under 10%; at CYP2C9, under 10%; against CYP3A4 [6] it was 45%; on CYP2C19 (human liver microsomes), under 10%; at CYP2D6, under 10%. On CYP1A2, this molecule registered an inhibition at 100 µM of under 10%. Moreover, the Drug metabolism result in the series on Liver microsome [4] is reported as “metabolite_not_detected”. Also, the clearance in series [7] and in [8] was 0.021 µL/min/mg in each case.
Take `CC(C)C(=O)Nc1ccc([N+](=O)[O-])c(C(F)(F)F)c1` [FLUTAMIDE]: the PB in the series on Liver microsome [3] is listed as 178 pmol. Further, the inhibition at 100 µM on CYP2B6, against CYP2C8 [1], at CYP2C9, on CYP3A4 [6], against CYP2C19 (human liver microsomes) and at CYP2D6 was under 10% each time. This molecule also came in with an inhibition at 100 µM at CYP1A2 of under 10%. Besides, in the series on Liver microsome [5], the CLH was found to be 0.02 µL/min/mg. In addition, the Drug metabolism with Liver microsome [4] is 2 pmol/min. For the same molecule, the clearance in [7] was 0.02 µL/min/mg.
The molecule `COc1ccc2c(c1)c(CC(=O)O)c(C)n2C(=O)c1ccc(Cl)cc1` [INDOMETHACIN] came in with a PB in the series with Liver microsome [3] of 14.7 pmol. In addition, the inhibition at 100 µM against CYP2B6 was under 10%; against CYP2C8 [1] it was 14%; against CYP2C9, under 10%; against CYP3A4 [6], under 10%; against CYP2C19 (human liver microsomes), under 10%; on CYP2D6, under 10%. This molecule yielded an inhibition at 100 µM against CYP1A2 of under 10%. Also, the Drug metabolism result in the series with Liver microsome [4] is “metabolite_not_detected”. Besides, the clearance in series [7] and in [8] was 0.001 µL/min/mg in each case.
In the series with Liver microsome [3], `Cc1ccnc2c1NC(=O)c1cccnc1N2C1CC1` [NEVIRAPINE] gave a PB of 19.1 pmol. Besides, the inhibition at 100 µM is under 10% against CYP2B6; under 10% against CYP2C8 [1]; under 10% at CYP2C9; under 10% against CYP3A4 [6]; 12% against CYP2C19 (human liver microsomes); under 10% against CYP2D6. For the same molecule, the inhibition at 100 µM at CYP1A2 was under 10%. Besides, in the series with Liver microsome [5], the CLH was determined as 0.012 µL/min/mg. The Drug metabolism with Liver microsome [4] is 1.2 pmol/min. Further, the clearance in series [7] turned out to be 0.013 µL/min/mg; in [8], 0.001 µL/min/mg.
The molecule `Cc1cc2c(s1)Nc1ccccc1N=C2N1CCN(C)CC1` [OLANZAPINE] registered a PB with Liver microsome [3] of 138.9 pmol. The inhibition at 100 µM against CYP2B6 is under 10%; at CYP2C8 [1], under 10%; against CYP2C9 it was under 10%; on CYP3A4 [6], under 10%; at CYP2C19 (human liver microsomes), under 10%; at CYP2D6, 63%. The same molecule displayed an inhibition at 100 µM at CYP1A2 of under 10%. The molecule further returned a CLH with Liver microsome [5] of 0.113 µL/min/mg. For the same molecule, in the series with Liver microsome [4], the Drug metabolism is 11.3 pmol/min. Also, the clearance was 0.119 µL/min/mg in series [7] and 0.006 µL/min/mg in series [8].
In the case of `O=C1NC(=O)C(c2ccccc2)(c2ccccc2)N1` [PHENYTOIN], the PB in the series with Liver microsome [3] amounted to 4.4 pmol. Moreover, the inhibition at 100 µM at CYP2B6, on CYP2C8 [1], on CYP2C9, at CYP3A4 [6], against CYP2C19 (microsomes) and at CYP2D6 was under 10% in each case. Also, the inhibition at 100 µM against CYP1A2 is under 10%. Besides, the CLH in the series with Liver microsome [5] was 0.012 µL/min/mg. For the same molecule, the Drug metabolism in the series on Liver microsome [4] stood at 1.2 pmol/min. Also, in series [7], the clearance turned out to be 0.012 µL/min/mg.
With `Nc1c2c(nc3ccccc13)CCCC2` [TACRINE], the PB in the series with Liver microsome [3] worked out at 137 pmol. The inhibition at 100 µM against CYP2B6 is under 10%; on CYP2C8 [1] it was under 10%; against CYP2C9 it was under 10%; at CYP3A4 [6], under 10%; on CYP2C19 (microsomes), under 10%; against CYP2D6, 24%. The same molecule yielded an inhibition at 100 µM against CYP1A2 of 28%. For the same molecule, the Drug metabolism entry in the series with Liver microsome [4] is “metabolite_not_detected”. The clearance in [7] and in [8] was 0.007 µL/min/mg in each case.
On to `CC/C(=C(\c1ccccc1)c1ccc(OCCN(C)C)cc1)c1ccccc1` [TAMOXIFEN], for which, in the series with Liver microsome [3], the PB came out at 11.5 pmol. This molecule returned an inhibition at 10 µM on CYP2C8 [9] of under 10%. The inhibition at 100 µM against CYP2B6, against CYP3A4 [6], at CYP2C19 (microsomes) and at CYP1A2 was under 10% in each case. Besides, in the series on Liver microsome [4], the Drug metabolism result is “metabolite_not_detected”.
For the molecule `CC(=O)CC(c1ccccc1)c1c(O)c2ccccc2oc1=O` (configuration not stated) [WARFARIN], the PB with Liver microsome [3] amounted to 15.9 pmol. In addition, the inhibition at 100 µM against CYP2B6, on CYP2C8 [1], against CYP2C9, against CYP3A4 [6], against CYP2C19 (human liver microsomes) and against CYP2D6 was under 10% each time. On CYP1A2, the inhibition at 100 µM came out at 19%. Further, the Drug metabolism result in the series with Liver microsome [4] was “metabolite_not_detected”. Also, the clearance in [7] and in series [8] was 0.003 µL/min/mg each time.
